Assay results reported in ChEMBL document CHEMBL3259666, “Discovery of a neuroprotective chemical, (S)-N-(3-(3,6-dibromo-9H-carbazol-9-yl)-2-fluoropropyl)-6-methoxypyridin-2-amine [(-)-P7C3-S243], with improved druglike properties” (J Med Chem, 2014).
pIC50: −log10 of the molar value. The source made the active and inactive calls. No cut-off for these calls is given here.

Legend:
NCI-H2122 = assay: Cytotoxicity against human NCI-H2122 cells; format: cell-based
NCI-H2009 = assay: Cytotoxicity against human NCI-H2009 cells; format: cell-based
[1] = Cytotoxicity against human HCC44 cells; format: cell-based
hERG (KCNH2) = hERG (KCNH2) (Homo sapiens, UniProt Q12809); assay: Inhibition of human ERG channel at 50 uM by patch clamp technique
Cytochrome P450 3A4 = Cytochrome P450 3A4 (Homo sapiens, UniProt P08684); assay: Inhibition of CYP3A4 (unknown origin); format: ADME
Cytochrome P450 2C9 = Cytochrome P450 2C9 (Homo sapiens, UniProt P11712); assay: Inhibition of CYP2C9 (unknown origin); format: ADME
Cytochrome P450 2D6 = Cytochrome P450 2D6 (Homo sapiens, UniProt P10635); assay: Inhibition of CYP2D6 (unknown origin); format: ADME
Cytochrome P450 2C8 = biological target: T1, Cytochrome P450 2C8 (Homo sapiens, UniProt P10632); assay: Inhibition of CYP2C8 (unknown origin); format: ADME
T1 sequence (P10632 whole entry): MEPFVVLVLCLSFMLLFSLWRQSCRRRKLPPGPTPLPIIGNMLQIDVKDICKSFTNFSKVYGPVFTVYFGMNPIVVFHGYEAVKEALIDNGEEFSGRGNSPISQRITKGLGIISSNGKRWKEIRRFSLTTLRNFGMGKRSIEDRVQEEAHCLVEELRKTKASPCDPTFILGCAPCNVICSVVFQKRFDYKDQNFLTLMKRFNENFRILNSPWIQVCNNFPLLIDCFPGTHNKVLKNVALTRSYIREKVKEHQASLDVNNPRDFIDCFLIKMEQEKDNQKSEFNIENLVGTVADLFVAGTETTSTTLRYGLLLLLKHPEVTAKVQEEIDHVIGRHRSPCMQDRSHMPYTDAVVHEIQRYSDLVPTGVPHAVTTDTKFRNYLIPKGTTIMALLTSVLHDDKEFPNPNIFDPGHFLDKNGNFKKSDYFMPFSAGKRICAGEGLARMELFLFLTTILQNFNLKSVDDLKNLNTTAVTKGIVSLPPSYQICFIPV

Cytochrome P450 2B6 = biological target: T2, Cytochrome P450 2B6 (Homo sapiens, UniProt P20813); assay: Inhibition of CYP2B6 (unknown origin); format: ADME
T2 sequence (P20813 whole entry): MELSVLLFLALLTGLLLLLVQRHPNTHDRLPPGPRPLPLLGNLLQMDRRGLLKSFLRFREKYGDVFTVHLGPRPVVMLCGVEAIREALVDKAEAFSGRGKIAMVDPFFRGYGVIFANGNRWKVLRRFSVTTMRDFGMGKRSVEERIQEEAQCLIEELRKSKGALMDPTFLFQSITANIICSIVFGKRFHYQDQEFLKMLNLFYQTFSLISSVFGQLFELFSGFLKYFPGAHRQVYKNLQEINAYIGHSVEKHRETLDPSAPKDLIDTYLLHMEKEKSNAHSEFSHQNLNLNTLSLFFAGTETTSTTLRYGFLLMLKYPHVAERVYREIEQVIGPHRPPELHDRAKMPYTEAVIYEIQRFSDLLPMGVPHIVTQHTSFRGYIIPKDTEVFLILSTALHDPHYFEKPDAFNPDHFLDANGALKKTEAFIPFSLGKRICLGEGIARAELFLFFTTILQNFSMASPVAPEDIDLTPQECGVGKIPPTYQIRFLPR

Cytochrome P450 1A2 = biological target: T3, Cytochrome P450 1A2 (Homo sapiens, UniProt P05177); assay: Inhibition of CYP1A2 (unknown origin); format: ADME
T3 sequence (P05177 whole entry): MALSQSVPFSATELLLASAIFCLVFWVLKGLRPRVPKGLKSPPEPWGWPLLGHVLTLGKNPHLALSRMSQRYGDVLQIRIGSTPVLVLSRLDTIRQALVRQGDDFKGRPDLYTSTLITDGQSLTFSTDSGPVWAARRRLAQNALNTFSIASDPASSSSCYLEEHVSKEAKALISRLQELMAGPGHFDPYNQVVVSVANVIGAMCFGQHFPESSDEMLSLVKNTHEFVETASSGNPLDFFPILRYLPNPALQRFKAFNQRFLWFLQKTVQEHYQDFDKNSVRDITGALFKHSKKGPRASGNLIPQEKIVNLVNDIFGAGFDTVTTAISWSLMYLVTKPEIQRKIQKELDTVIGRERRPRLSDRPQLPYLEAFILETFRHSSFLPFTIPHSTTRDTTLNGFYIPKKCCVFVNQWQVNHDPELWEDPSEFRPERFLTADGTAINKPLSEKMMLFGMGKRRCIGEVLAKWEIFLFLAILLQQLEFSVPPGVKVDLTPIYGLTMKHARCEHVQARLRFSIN

Cytochrome P450 2C19 = Cytochrome P450 2C19 (Homo sapiens, UniProt P33261); assay: Inhibition of CYP2C19 (unknown origin); format: ADME
[2] = Protein binding in plasma (unknown origin) by ultracentrifugation method; format: ADME, cell-free; conditions: read-out: PPB
Translocator protein = Translocator protein (Homo sapiens, UniProt P30536); assay: Inhibition of TSPO (unknown origin)
Mus musculus [3] = assay: Neuroprotective activity in wild type C57BL/J6 mouse assessed as survival of newborn hippocampal neurons at 10 uM, icv administered for 7 days by BrdU staining-based microscopy relative to vehicle-treated control; format: functional, organism-based
Method in brief: (§1)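 Adult (12-week) wild-type C57BL/J6 mice. Compound infused ICV into the left lateral ventricle by osmotic minipump at 0.5 μL/h for 7 days, with BrdU 50 mg/kg/day IP for 6 days. Perfused 24 h after the last BrdU dose. BrdU antigen unmasked (formamide/SSC at 65 °C, then 2 M HCl); anti-BrdU staining. BrdU+ cells in the contralateral dentate gyrus SGZ counted in every fifth 40 μm section and normalised to dentate gyrus volume.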

Mus musculus [4] = assay: Neuroprotective activity in wild type C57BL/J6 mouse assessed as survival of newborn hippocampal neurons at 0.1 to 10 uM, icv administered for 7 days by BrdU staining-based microscopy relative to vehicle-treated control; format: functional, organism-based; method in brief: as §1
Mus musculus [5] = assay: Neuroprotective activity in substantia nigra of C57Bl/6 mouse neurogenesis model assessed as protection from MPTP-induced cell death in mature neurons at 5 mg/kg/day, ip bid administered for 21 days by immunohistochemical analysis relative to vehicle-treated control; format: functional, organism-based
Method in brief: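 MPTP model in adult male C57Bl/6 mice, individually housed 1 week. MPTP free base 30 mg/kg/day IP for 5 days. From day 6 (24 h after the last MPTP dose), compound or vehicle given IP twice daily for 21 days. Mice were then perfused with 4% paraformaldehyde. SNc sectioned at 30 μm intervals and every fourth section stained for TH (DAB, hematoxylin counterstain). TH+ cells counted blinded; mean ± SEM, compared with vehicle + MPTP.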

Chain of Cytochrome P450 3A4 (P08684 whole entry): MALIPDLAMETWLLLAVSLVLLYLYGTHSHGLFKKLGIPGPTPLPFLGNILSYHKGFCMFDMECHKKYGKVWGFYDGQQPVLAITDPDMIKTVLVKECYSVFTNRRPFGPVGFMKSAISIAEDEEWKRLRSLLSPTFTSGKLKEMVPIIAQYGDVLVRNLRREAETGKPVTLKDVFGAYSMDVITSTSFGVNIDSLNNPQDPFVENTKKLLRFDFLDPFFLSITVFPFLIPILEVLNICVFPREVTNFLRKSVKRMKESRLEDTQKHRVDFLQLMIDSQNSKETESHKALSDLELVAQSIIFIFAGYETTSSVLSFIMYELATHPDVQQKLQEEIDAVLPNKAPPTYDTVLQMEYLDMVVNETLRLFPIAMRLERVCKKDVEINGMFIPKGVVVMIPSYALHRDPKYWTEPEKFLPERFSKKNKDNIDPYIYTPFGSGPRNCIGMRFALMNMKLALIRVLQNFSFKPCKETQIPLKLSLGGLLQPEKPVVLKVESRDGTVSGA
Chain of Cytochrome P450 2C19 (P33261 whole entry): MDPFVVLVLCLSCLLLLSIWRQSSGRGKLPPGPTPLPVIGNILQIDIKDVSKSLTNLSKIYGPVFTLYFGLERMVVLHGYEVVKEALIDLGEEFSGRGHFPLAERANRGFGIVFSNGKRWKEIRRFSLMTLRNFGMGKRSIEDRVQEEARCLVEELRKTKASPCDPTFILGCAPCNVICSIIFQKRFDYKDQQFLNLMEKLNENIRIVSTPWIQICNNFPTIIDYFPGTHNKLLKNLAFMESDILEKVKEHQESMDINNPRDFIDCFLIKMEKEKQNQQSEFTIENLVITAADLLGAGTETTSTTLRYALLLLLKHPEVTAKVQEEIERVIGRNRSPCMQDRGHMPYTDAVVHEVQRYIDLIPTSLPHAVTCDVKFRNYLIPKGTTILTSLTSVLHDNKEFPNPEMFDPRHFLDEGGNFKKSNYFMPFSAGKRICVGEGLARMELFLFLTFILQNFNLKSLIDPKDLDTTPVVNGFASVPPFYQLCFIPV
Chain of Cytochrome P450 2D6 (P10635 whole entry): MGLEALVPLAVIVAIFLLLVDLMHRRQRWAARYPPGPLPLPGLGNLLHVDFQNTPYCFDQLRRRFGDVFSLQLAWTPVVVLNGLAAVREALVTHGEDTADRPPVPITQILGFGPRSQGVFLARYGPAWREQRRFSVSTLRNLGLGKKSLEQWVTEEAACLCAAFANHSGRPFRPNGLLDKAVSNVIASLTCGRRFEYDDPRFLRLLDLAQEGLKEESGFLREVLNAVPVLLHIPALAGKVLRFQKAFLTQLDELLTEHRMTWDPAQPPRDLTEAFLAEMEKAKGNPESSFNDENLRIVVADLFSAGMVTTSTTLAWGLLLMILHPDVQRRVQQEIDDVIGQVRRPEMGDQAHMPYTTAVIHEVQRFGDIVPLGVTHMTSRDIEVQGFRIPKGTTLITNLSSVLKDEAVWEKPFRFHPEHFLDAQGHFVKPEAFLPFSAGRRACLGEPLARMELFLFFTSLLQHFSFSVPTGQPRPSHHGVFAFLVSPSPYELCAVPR
Chain of hERG (KCNH2) (Q12809 whole entry): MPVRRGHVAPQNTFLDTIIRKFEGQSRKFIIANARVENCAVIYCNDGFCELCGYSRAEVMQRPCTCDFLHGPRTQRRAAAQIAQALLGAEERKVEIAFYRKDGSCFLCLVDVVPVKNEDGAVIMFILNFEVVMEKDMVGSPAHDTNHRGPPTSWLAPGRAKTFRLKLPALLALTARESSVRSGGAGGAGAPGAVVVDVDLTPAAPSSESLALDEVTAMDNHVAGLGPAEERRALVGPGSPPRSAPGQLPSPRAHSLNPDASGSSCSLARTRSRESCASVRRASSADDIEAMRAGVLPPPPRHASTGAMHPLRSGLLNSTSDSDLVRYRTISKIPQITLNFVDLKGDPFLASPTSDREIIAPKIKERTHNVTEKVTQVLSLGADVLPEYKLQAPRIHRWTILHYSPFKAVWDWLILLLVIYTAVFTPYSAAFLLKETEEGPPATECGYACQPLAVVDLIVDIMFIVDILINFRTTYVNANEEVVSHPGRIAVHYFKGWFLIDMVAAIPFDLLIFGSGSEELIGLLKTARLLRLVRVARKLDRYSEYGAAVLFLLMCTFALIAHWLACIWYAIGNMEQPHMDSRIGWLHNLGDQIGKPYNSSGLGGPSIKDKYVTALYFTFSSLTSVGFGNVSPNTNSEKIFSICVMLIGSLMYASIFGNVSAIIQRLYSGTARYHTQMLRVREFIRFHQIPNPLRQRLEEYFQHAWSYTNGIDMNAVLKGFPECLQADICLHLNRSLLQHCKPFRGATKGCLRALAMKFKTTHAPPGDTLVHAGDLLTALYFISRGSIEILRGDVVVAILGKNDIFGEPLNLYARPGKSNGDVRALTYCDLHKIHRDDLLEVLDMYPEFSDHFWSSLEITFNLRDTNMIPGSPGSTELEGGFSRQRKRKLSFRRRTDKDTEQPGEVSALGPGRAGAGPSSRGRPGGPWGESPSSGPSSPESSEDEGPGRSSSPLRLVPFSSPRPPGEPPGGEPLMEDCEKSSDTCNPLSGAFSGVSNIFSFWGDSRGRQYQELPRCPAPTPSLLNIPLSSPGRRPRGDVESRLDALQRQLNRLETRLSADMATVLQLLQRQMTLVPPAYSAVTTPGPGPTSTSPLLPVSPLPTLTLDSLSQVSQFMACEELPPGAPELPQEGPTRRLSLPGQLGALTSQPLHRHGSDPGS
Chain of Cytochrome P450 2C9 (P11712 whole entry): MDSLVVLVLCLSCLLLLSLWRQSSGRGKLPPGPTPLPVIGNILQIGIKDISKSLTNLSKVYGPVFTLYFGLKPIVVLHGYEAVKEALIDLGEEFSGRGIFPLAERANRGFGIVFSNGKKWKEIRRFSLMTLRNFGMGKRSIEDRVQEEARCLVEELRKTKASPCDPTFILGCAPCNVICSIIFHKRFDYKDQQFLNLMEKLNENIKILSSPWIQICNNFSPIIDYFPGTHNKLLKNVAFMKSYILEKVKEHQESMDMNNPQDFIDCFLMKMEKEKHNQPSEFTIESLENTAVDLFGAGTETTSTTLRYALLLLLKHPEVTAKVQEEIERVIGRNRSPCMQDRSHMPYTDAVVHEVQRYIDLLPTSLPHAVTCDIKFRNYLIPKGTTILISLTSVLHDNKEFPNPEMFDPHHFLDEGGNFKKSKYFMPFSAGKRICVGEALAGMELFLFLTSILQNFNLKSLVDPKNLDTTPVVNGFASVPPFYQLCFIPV
Chain of Translocator protein (P30536 whole entry): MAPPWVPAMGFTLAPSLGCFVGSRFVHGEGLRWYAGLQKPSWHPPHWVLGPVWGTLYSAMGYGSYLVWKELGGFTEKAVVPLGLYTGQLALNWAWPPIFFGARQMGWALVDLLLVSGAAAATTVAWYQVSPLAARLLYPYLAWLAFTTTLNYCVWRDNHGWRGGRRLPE

## COc1cccc(NC[C@H](F)Cn2c3ccc(Br)cc3c3cc(Br)ccc32)n1
NCI-H2122
  pIC50: < 5.00
NCI-H2009
  pIC50: < 5.00
[1]
  pIC50: < 5.00
hERG (KCNH2)
  inhibition at 50 µM: < 15%
Cytochrome P450 3A4
  inhibition (INH): Active
Cytochrome P450 2C9
  inhibition (INH): Active
Cytochrome P450 2D6
  inhibition (INH): Active
Cytochrome P450 2C8
  inhibition (INH): Active
Cytochrome P450 2B6
  inhibition (INH): Active
Cytochrome P450 1A2
  pIC50: 4.70
Cytochrome P450 2C19
  pIC50: 5.72
[2]
  fraction unbound: < 0.01
Translocator protein
  pIC50: 6.46
Mus musculus [3]
  Activity: Active
Mus musculus [4]
  Activity: Active
Mus musculus [5]
  Activity: Active
